Source: publication PMC7647946 (Drug delivery and translational research, 2021)

Columns and labels:
[1] = Solubility of PD98059 in the release medium; format: physicochemical; conditions: 0.4% v/v Tween 80 in 1X DPBS, 37° C
[2] = Pharmacokinetics of PD98059 following IV injection; format: in vivo, rat
Method in brief: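 Male Sprague-Dawley rats, urethane-anaesthetised, received slow femoral-vein infusion of test compound (0.5 mg/ml, 2 ml, 10% Tween 80/DPBS). Blood drawn at 5, 15, 30, 60, 180 and 360 min into K2-EDTA, plasma stored at −80° C. 100 μl plasma spiked with 7-hydroxyflavone, acetonitrile-precipitated, dried and reconstituted. HPLC against naïve-plasma standards; n=3 (n=1 at 6 h). PK Solver 1-/2-compartment fits; non-compartmental AUC0-t.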

[3] = tested on: pERK1/2 expression in PVN; conditions: 1-hour ICV infusion, rats with heart failure; ref [23]; cited from earlier work
Organ = format: in vivo, rat; conditions: healthy rats
Method in brief: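 Male Sprague-Dawley rats (6–8 weeks, 275–300 g), urethane-anaesthetised, with a femoral-vein cannula. Test compound at 0.5 mg/ml in 10% Tween 80/sterile 1X DPBS, 2 ml infused slowly. Brain taken at 1 and 3 h (n=3 per time), rinsed, held at −80° C. 200–400 mg homogenised in DPBS with 7-hydroxyflavone internal standard. Cold-acetonitrile precipitation, N2 drying, mobile-phase reconstitution. HPLC-diode array against naïve-tissue standards; mean ± SD.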

rats with heart failure = conditions: cited from earlier work
[4] = 1-compartment model, IV 1 mg, healthy rats
[5] = 2-compartment model, IV 1 mg, healthy rats
[6] = non-compartmental analysis, IV 1 mg, healthy rats
[7] = 1-hour ICV infusion, rats with heart failure, ref [23]

- solubility in release medium [1]: approximately 113 μg/ml
- AUC0-inf [2, 4]: 76774.83 ng·min/mL
- AUC0-t [2, 4]: 76774.82 ng·min/mL
- AUMC [2, 4]: 1716754 ng.min^2/ml
- C0 [2, 4]: 3433.44 ng/mL
- CI [2, 4]: 13.03 mL/min
- K [2, 4]: 0.045 min⁻¹
- MRT [2, 4]: 0.3727 h
- T1/2 [2, 4]: 0.258 h
- V [2, 4]: 291.25 mL
- Vss [2, 4]: 291.25 mL
- A [2, 5]: 3236.5 ng/mL
- AUC0-inf [2, 5]: 135064 ng·min/mL
- AUC0-t [2, 5]: 131605.22 ng·min/mL
- AUMC [2, 5]: 11287504.55 ng.min^2/ml
- B [2, 5]: 980.76 ng/mL
- C0 [2, 5]: 4217.23 ng/mL
- CI [2, 5]: 7.4 mL/min
- K10 [2, 5]: 0.031 min⁻¹
- K12 [2, 5]: 0.05 min⁻¹
- K21 [2, 5]: 0.031 min⁻¹
- MRT [2, 5]: 1.393 h
- V [2, 5]: 237.12 mL
- Vss [2, 5]: 618.76 mL
- α [2, 5]: 0.104 min
- β [2, 5]: 0.0094 min
- AUC0-t ([2]; IV 1 mg PD98059 in solution, NCA): 142720 ng·min/mL
- K (elimination rate constant) ([2]; non-compartmental analysis, IV 1 mg PD98059 in 10% Tween 80, healthy rats, plasma): 0.0074 min⁻¹
- AUC0-inf [2, 6]: 152980.9 ng·min/mL
- AUC0-t [2, 6]: 142723.37 ng·min/mL
- AUMC0-inf [2, 6]: 14922241.77 ng.min^2/ml
- C0 (plasma concentration at 0 time) [2, 6]: 3863.5 ng/mL
- CI (clearance) [2, 6]: 6.54 mL/min
- MRT0-inf [2, 6]: 1.626 h
- V (volume of distribution) [2, 6]: 885.82 mL
- Vss (steady state volume of distribution) [2, 6]: 637.62 mL
- T1/2 (plasma half-life) ([2]; non-compartmental analysis, IV 1 mg, healthy rats, plasma): 1.566 h
- brain PD98059 level (Organ; 1 hour after IV 1 mg): approximately 410 ng/g
- brain PD98059 level (Organ; 3 hours after IV 1 mg): ~76 ng/g
Compound: COc1cccc(-c2cc(=O)c3ccccc3o2)c1N [PD98059]
- pERK1/2 expression in PVN [3]: decreased
- neuronal excitation in PVN (rats with heart failure; [7]): decreased
- renal sympathetic nerve activity (rats with heart failure; [7]): decreased
- plasma norepinephrine (index of overall sympathetic nerve activity) (rats with heart failure; chronic (4 week) ICV infusions, heart failure rats, ref [19]): reduced
